Measurements published in PMC3947851 (Bioorganic & medicinal chemistry, 2012).
In brackets after ≈: the same amount, converted by molar mass. Where a name gives a salt, the structure may show the parent alone. Blank lines part the entries; values can stand above or below the compound they belong to.

Experiments:
SaFtsZ [1] = biological target: T1, SaFtsZ (Staphylococcus aureus, UniProt P0A031); assay: FtsZ polymerization assay; format: biochemical; conditions: for Impact on SaFtsZ polymerization (A340) / Stability of compound-induced SaFtsZ polymers to added GDP: compound 40 μg/mL, 1 mM GTP; for Impact on SaFtsZ polymerization (A340): 10 μM SaFtsZ, 25 °C; for Stability of compound-induced SaFtsZ polymers to added GDP: 1 mM GDP added
T1 sequence (P0A031 1-390): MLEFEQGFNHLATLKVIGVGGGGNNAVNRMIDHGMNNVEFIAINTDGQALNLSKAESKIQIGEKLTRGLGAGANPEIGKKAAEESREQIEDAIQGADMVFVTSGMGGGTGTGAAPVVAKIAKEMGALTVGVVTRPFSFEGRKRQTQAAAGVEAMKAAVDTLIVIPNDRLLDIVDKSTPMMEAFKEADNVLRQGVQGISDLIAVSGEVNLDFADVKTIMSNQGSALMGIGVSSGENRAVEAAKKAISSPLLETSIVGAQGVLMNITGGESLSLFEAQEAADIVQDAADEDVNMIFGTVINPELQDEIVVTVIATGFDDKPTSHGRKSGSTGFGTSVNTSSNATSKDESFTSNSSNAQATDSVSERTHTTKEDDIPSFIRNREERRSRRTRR

[2] = biological target: microtubule-associated protein (MAP)-rich porcine β-tubulin (Sus scrofa, UniProt P02554); assay: Tubulin polymerization assay; format: biochemical; conditions: tubulin 2 mg/mL
In short: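 MAP-rich porcine tubulin (70% tubulin, 30% MAPs) at 2 mg/mL with 1 mM GTP in 80 mM PIPES NaOH (pH 7.0), 2 mM MgCl2, 1 mM EGTA. Test compound 40 μg/mL, paclitaxel 25 μg/mL or nocodazole 10 μg/mL as comparators, or DMSO vehicle. Turbidity (A340) read continuously at 37 °C over 60 min.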

SaFtsZ [3] = biological target: T1, SaFtsZ; assay: FtsZ GTPase assay; format: biochemical; conditions: for Concentration dependence of the impact on SaFtsZ GTPase activity: 10 μM SaFtsZ, Fig. 4
[4] = MTT cytotoxicity assay, HEK293; format: cell-based, human; conditions: human, HEK293 cells
In short: (§1)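 MTT tetrazolium assay in 96-well plates. Cells were grown […] at 37 °C in 5% CO2 and passaged in DMEM. Each well was seeded with 1500 cells, and triplicate wells were exposed continuously to varying concentrations of test compound for four days. MTT was read at the end of day 4, and IC50 was determined.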

[5] = MTT cytotoxicity assay, MDCK; format: cell-based, canine; conditions: dog, MDCK cells
In short: as §1

S. aureus 8325-4 (MSSA) = assay: MIC assay, CLSI broth microdilution, MSSA; format: cell-based; conditions: Staphylococcus aureus, 24 h, read-out: MIC S. aureus 8325-4 (MSSA), lowest concentration at which growth is ≥90% inhibited, CAMH broth, 37 °C
HEK293 cells = assay: MTT cytotoxicity assay, HEK293; format: cell-based, human; conditions: 10 μM, MTT
In short: as §1

Sequence of microtubule-associated protein (MAP)-rich porcine β-tubulin (P02554 whole entry): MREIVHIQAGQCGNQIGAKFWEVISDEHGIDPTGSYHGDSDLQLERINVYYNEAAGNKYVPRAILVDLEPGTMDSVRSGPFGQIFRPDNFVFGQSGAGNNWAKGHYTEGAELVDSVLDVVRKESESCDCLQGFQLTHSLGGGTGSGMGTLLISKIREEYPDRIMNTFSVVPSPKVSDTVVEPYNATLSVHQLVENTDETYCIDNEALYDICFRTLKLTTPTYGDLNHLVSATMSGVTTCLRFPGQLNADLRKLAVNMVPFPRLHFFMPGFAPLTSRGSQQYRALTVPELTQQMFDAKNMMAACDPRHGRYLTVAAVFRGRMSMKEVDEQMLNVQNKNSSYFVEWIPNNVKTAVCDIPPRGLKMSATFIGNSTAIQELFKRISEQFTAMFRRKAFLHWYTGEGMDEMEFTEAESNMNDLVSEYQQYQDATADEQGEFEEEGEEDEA
Sequence of microtubule-associated protein (MAP)-rich porcine β-tubulin (P02550 whole entry partner): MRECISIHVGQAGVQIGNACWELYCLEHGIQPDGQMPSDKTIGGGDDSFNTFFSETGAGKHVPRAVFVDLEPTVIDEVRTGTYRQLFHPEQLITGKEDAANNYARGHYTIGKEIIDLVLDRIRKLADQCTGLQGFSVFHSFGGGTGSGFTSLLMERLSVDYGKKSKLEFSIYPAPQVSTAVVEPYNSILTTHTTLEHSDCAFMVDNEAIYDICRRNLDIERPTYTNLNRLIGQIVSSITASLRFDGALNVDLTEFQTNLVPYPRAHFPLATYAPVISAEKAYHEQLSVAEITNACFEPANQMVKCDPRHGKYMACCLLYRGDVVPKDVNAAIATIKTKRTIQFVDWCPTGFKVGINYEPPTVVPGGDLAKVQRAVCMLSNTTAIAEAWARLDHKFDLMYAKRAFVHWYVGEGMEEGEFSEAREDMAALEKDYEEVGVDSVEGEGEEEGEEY

Structure (SMILES): COc1ccc2cc3[n+](cc2c1OC)CCc1cc2c(cc1-3)OCO2 [Berberine, berberine, reference compound]
Impact on SaFtsZ polymerization (A340) (SaFtsZ [1]): did not significantly impact SaFtsZ polymerization

Impact on SaFtsZ polymerization (A340) (SaFtsZ [1]): stimulate SaFtsZ polymerization
Structure (SMILES): COc1cc2cc(-c3cccc(C(C)(C)C)c3)nc(CN=C(N)N)c2cc1OC [Compound 19a, 2-((3-(3-(t-Butyl)phenyl)-6,7-dimethoxyisoquinolin-1-yl)methyl)guanidine]
Impact on polymerization of porcine β-tubulin (A340) ([2]; compound 40 μg/mL, 37 °C): neither 7b nor 19a exert a significant impact

Impact on SaFtsZ polymerization (A340) (SaFtsZ [1]): stimulate SaFtsZ polymerization
Structure (SMILES): COc1cc2cc(-c3cccc(C(C)(C)C)c3)nc(C/N=C(/C)N)c2cc1OC [Compound 18a, N′-((3-(3-(t-butyl)phenyl)-6,7-dimethoxyisoquinolin-1-yl)methyl)acetimidamide]
Concentration dependence of the impact on SaFtsZ GTPase activity (SaFtsZ [3]): stimulate GTPase activity at lower concentrations, followed by inhibition at higher concentrations

Impact on SaFtsZ polymerization (A340) (SaFtsZ [1]): stimulate SaFtsZ polymerization
Structure (SMILES): COc1cc2cc(-c3cccc(C(C)(C)C)c3)nc(CCN)c2cc1OC [Compound 17a, 2-(3-(3-(t-Butyl)phenyl)-6,7-dimethoxyisoquinolin-1-yl)ethanamine]
IC50 at 4 days [4]: 2200 to 3500 nM
Stability of compound-induced SaFtsZ polymers to added GDP (SaFtsZ [1]): stable to the depolymerizing effects of GDP
IC50 at 4 days [5]: 2200 to 3500 nM

Structure (SMILES): COc1cc2cc(-c3cccc(C(C)(C)C)c3)nc(C)c2cc1OC [Compound 4a, 3-(3-(t-Butyl)phenyl)-6,7-dimethoxy-1-methylisoquino line]
Impact on SaFtsZ polymerization (A340) (SaFtsZ [1]): did not significantly impact SaFtsZ polymerization

Impact on SaFtsZ polymerization (A340) (SaFtsZ [1]): stimulate SaFtsZ polymerization
Structure (SMILES): COc1cc2cc(-c3cccc(-c4ccc(-c5ccccc5)cc4)c3)[n+](C)c(C)c2cc1OC.[I-] [Compound 5b, 3-([1,1′:4′,1″-Terphenyl]-3-yl)-6,7-dimethoxy-1,2-dimethy lisoquinolin-2-ium iodide]

Impact on SaFtsZ polymerization (A340) (SaFtsZ [1]): stimulate SaFtsZ polymerization
Structure (SMILES): COc1cc2cc(-c3cccc(-c4ccc(C(C)(C)C)cc4)c3)[n+](C)c(C)c2cc1OC.[I-] [Compound 7b, 3-(4′-(t-Butyl)-[1,1′-biphenyl]-3-yl)-6,7-dimethoxy-1,2-dimethylisoquinolin-2-ium iodide]
Stability of compound-induced SaFtsZ polymers to added GDP (SaFtsZ [1]): stable to the depolymerizing effects of GDP
Impact on polymerization of porcine β-tubulin (A340) ([2]; compound 40 μg/mL, 37 °C): neither 7b nor 19a exert a significant impact

MIC (S. aureus 8325-4 (MSSA)): 2 to 4 µg/mL (≈ 4.92 to 9.84 µM)
Impact on SaFtsZ polymerization (A340) (SaFtsZ [1]): stimulate SaFtsZ polymerization
Structure (SMILES): COc1cc2cc(-c3cccc(C(C)(C)C)c3)nc(CCN=C(N)N)c2cc1OC [Compound 20a, 2-(2-(3-(3-(t-Butyl)phenyl)-6,7-dimethoxyisoquinolin-1-yl)ethyl)guanidine]
Concentration dependence of the enhancement of SaFtsZ polymerization (SaFtsZ [1]; 20, 30 and 40 μg/mL): enhances SaFtsZ polymerization increases with increasing compound concentration
Stability of compound-induced SaFtsZ polymers to added GDP (SaFtsZ [1]): stable to the depolymerizing effects of GDP

Structure (SMILES): COc1cc2cc(-c3cccc(-c4ccccc4)c3)nc(N=C(N)N)c2cc1OC [Compound 10a, 2-(3-([1,1′-biphenyl]-3-yl)-6,7-dimethoxyisoquinolin-1-yl)guanidine]
IC50 at 4 days [4]: 2200 to 3500 nM
IC50 at 4 days [5]: 2200 to 3500 nM

Structure (SMILES): CC(=O)O[C@H]1C(=O)[C@@]2(C)[C@H]([C@H](OC(=O)c3ccccc3)[C@]3(O)C[C@H](OC(=O)[C@H](O)[C@@H](NC(=O)c4ccccc4)c4ccccc4)C(C)=C1C3(C)C)[C@]1(OC(C)=O)CO[C@@H]1C[C@@H]2O [paclitaxel, reference compound]
Impact on polymerization of porcine β-tubulin (A340) ([2]; 25 μg/mL, positive control): produce their expected impacts on tubulin polymerization dynamics

Structure (SMILES): COc1cc2cc(-c3cccc(C(C)(C)C)c3)nc(CN)c2cc1OC [Compound 16a, (3-(3-(t-Butyl)phenyl)-6,7-dimethoxyisoquinolin-1-yl)methanamine]
Human cell toxicity at the highest concentration tested (HEK293 cells): no significant human cell toxicity

Impact on SaFtsZ polymerization (A340) (SaFtsZ [1]): stimulate SaFtsZ polymerization
Structure (SMILES): COc1cc2cc(-c3cccc(-c4ccccc4)c3)nc(CCN=C(N)N)c2cc1OC [Compound 15a, 2-(2-(3-([1,1′-Biphenyl]-3-yl)-6,7-dimethoxyisoquinolin-1-yl)ethyl)guanidine]
Human cell toxicity at the highest concentration tested (HEK293 cells): no significant human cell toxicity
Concentration dependence of the impact on SaFtsZ GTPase activity (SaFtsZ [3]): stimulate GTPase activity at lower concentrations, followed by inhibition at higher concentrations

Structure (SMILES): CN[C@H](CC(C)C)C(=O)N[C@H]1C(=O)N[C@@H](CC(N)=O)C(=O)N[C@H]2C(=O)N[C@H]3C(=O)N[C@H](C(=O)N[C@H](C(=O)O)c4cc(O)cc(O)c4-c4cc3ccc4O)[C@H](O)c3ccc(c(Cl)c3)Oc3cc2cc(c3O[C@@H]2O[C@H](CO)[C@@H](O)[C@H](O)[C@H]2O[C@H]2C[C@](C)(N)[C@H](O)[C@H](C)O2)Oc2ccc(cc2Cl)[C@H]1O [Vancomycin, reference compound]
Percent GTPase activity (SaFtsZ [3]; 40 μg/mL, percentage of activity with vehicle (DMSO) alone, mean of two ± SD): no significant impact
Impact on SaFtsZ polymerization (A340) (SaFtsZ [1]): no impact on the polymerization of SaFtsZ

Structure (SMILES): COc1cc2cc(-c3cccc(-c4ccc(C(C)(C)C)cc4)c3)nc(CN=C(N)N)c2cc1OC [Compound 21a, 2-((3-(4′-(t-Butyl)-[1,1′-biphenyl]-3-yl)-6,7-dimethoxyisoquinolin-1-yl)methyl)guanidine trifluoroacetate]
MIC (S. aureus 8325-4 (MSSA)): 2 to 4 µg/mL

Structure (SMILES): COC(=O)Nc1nc2cc(C(=O)c3cccs3)ccc2[nH]1 [nocodazole, reference compound]
Impact on polymerization of porcine β-tubulin (A340) ([2]; 10 μg/mL, positive control): produce their expected impacts on tubulin polymerization dynamics

Impact on SaFtsZ polymerization (A340) (SaFtsZ [1]): stimulate SaFtsZ polymerization
Structure (SMILES): NC(=O)c1c(F)ccc(OCc2nc3cc(Cl)cnc3s2)c1F [PC190723, reference compound]

Structure (SMILES): COc1cc2cc(-c3cccc(-c4ccc(C(C)(C)C)cc4)c3)nc(C)c2cc1OC [Compound 7a, 3-(4′-(t-Butyl)-[1,1′-biphenyl]-3-yl)-6,7-dimethoxy-1-methylisoquinoline]
Impact on SaFtsZ polymerization (A340) (SaFtsZ [1]): did not significantly impact SaFtsZ polymerization

Structure (SMILES): COc1cc2cc(-c3cccc(-c4ccccc4)c3)nc(CN=C(N)N)c2cc1OC [Compound 13a, 2-((3-([1,1′-biphenyl]-3-yl)-6,7-dimethoxyisoquinolin-1-yl)methyl)guanidine trifluo roacetate]
Human cell toxicity at the highest concentration tested (HEK293 cells): no significant human cell toxicity
